Article PMC7472862 (Heliyon, 2020)
“And” between values parts separate entries of the source, which are not always exact repeats. Equal values may be shown once.

What was measured:
[1] = target: rat α-glucosidase; test: α-glucosidase inhibition method; type: biochemical
How it was run: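 Enzyme was the supernatant of rat intestinal acetone powder in saline, sonicated at 4 °C and spun at 1008 ×g (4 °C, 30 min). Test compound (20–300 µg/mL) and enzyme pre-incubated 5 min at 37 °C in 50 mM phosphate pH 6.8. 3 mM PNPG added, then 30 min at 37 °C and A405 read.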

[2] = ABTS radical scavenging assay
How it was run: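 ABTS radical cation formed by mixing 7 mM ABTS with 2.4 mM ammonium persulfate (1:1) and leaving 18–24 h in the dark at room temperature. Test compound (20–300 µg/mL) added to the ABTS solution and absorbance read at 734 nm. % inhibition = (OD control − OD sample)/OD control × 100, and IC50 taken from this. Ascorbic acid (10–150 µg/mL) served as positive control.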

[3] = target: T1, porcine pancreatic α-amylase (Sus scrofa, UniProt P00690); test: biochemical; conditions: α-Amylase inhibition method IC50 value
T1 sequence (P00690 16-511): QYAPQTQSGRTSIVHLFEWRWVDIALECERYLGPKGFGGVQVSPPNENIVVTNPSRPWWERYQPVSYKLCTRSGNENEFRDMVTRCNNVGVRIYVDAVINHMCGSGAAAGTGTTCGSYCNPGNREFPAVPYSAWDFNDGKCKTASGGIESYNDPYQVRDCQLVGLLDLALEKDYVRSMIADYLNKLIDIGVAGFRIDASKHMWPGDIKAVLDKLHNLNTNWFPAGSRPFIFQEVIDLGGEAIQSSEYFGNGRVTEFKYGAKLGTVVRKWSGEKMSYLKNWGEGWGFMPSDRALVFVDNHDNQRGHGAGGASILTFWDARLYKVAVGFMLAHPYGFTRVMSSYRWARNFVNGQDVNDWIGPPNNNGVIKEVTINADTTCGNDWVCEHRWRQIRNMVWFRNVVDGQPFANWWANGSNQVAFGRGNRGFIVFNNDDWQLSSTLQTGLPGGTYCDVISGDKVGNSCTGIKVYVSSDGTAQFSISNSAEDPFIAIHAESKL

[4] = DPPH free radical scavenging assay
How it was run: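 Test compound (20–300 µg/mL) mixed with an equal volume of DPPH solution, shaken vigorously, then kept 30 min in the dark at room temperature. Absorbance read at 517 nm. % scavenging = (OD control − OD sample)/OD control × 100, and IC50 derived from this. Ascorbic acid (10–150 µg/mL) served as positive control.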

Row | Compound | α-Glucosidase inhibition method IC50 value [1] | ABTS Assay IC50 value [2] | IC50 [3] | DPPH Assay IC50 value [4]
1 | CCN(O)N=Nc1ccc(S(=O)(=O)Nc2cc(C)on2)cc1 [SM-2, 3ـhydroxyـ3ـethylـ1ـ(4ـ(Nـ(5ـmethylisoxazolـ3ـyl)sulfamoyl)phenyl)triazene] | 201.99 µg/mL | 401.72 µg/mL | 376 µM | –
2 | Cc1cccc(N(O)N=Nc2ccc(S(=O)(=O)Nc3cc(C)on3)cc2)c1 [SM-5, 3ـhydroxyـ3ـ(3ـmethylphenyl)ـ1ـ(4ـ(Nـ(5ـmethylisoxazolـ3ـyl)sulfamoyl)phenyl)triazene] | 314.43 µg/mL | 81.50 µg/mL | 519 µM | 660 µg/mL and 660.39 µg/mL
3 | Cc1cccc(N(O)N=Nc2ccc(S(=O)(=O)Nc3onc(C)c3C)cc2)c1 [SF-5, 3ـhydroxyـ3ـ(3ـmethylphenyl)ـ1ـ(4ـ(Nـ(3,4ـdimethylisoxazolـ5ـyl)sulfamoyl)phenyl)triazene] | 292 µg/mL | 164.34 µg/mL | 546 µM and 548 µM | 423 µg/mL and 423.91 µg/mL
4 | CCCN(O)N=Nc1ccc(S(=O)(=O)Nc2cc(C)on2)cc1 [SM-3, 3ـhydroxyـ3ـpropylـ1ـ(4ـ(Nـ(5ـmethylisoxazolـ3ـyl)sulfamoyl)phenyl)triazene] | 222.91 µg/mL | 282.32 µg/mL | 624 µM | 624 µg/mL
5 | O=C1O[C@H]([C@@H](O)CO)C(O)=C1O [ascorbic acid, reference compound] | – | 69.13 (ascorbic acid) μg/mL | – | 29.12 (ascorbic acid) μg/mL
6 | CCCN(O)N=Nc1ccc(S(=O)(=O)Nc2nccs2)cc1 [ST-3, 3ـhydroxyـ3ـpropylـ1ـ(4ـ(Nـ(thiazolـ2ـyl)sulfamoyl)phenyl)triazene] | 252 µg/mL | 160.145 µg/mL | 586 µM | 662 µg/mL and 662.79 µg/mL
7 | Cc1ccc(N(O)N=Nc2ccc(S(=O)(=O)Nc3cc(C)on3)cc2)cc1 [SM-6, 3ـhydroxyـ3ـ(4ـmethylphenyl)ـ1ـ(4ـ(Nـ(5ـmethylisoxazolـ3ـyl)sulfamoyl)phenyl)triazene] | 262.74 µg/mL | 250.26 µg/mL | 425 µM | 550.32 µg/mL
8 | CCCN(O)N=Nc1ccc(S(=O)(=O)Nc2onc(C)c2C)cc1 [SF-3, 3ـhydroxyـ3ـpropylـ1ـ(4ـ(Nـ(3,4ـdimethylisoxazolـ5ـyl)sulfamoyl)phenyl)triazene] | 235.55 µg/mL | 218.94 µg/mL | 419 µM | 490.82 µg/mL
9 | CN(O)N=Nc1ccc(S(=O)(=O)Nc2nccs2)cc1 [ST-1, 3ـhydroxyـ3ـmethylـ1ـ(4ـ(Nـ(thiazolـ2ـyl)sulfamoyl)phenyl)triazene] | 238 µg/mL | – | 559 µM | 488 µg/mL and 488.06 µg/mL
10 | Cc1noc(NS(=O)(=O)c2ccc(N=NN(O)c3ccccc3)cc2)c1C [SF-4, 3ـhydroxyـ3ـphenylـ1ـ(4ـ(Nـ(3,4ـdimethylisoxazolـ5ـyl)sulfamoyl)phenyl)triazene] | 233 µg/mL | – | 452 µM | 578.76 µg/mL
11 | Cc1cc(NS(=O)(=O)c2ccc(N=NN(C)O)cc2)no1 [SM-1, 3ـhydroxyـ3ـmethylـ1ـ(4ـ(Nـ(5ـmethylisoxazolـ3ـyl)sulfamoyl)phenyl)triazene] | – | 252.96 µg/mL | 698 µM | 426 µg/mL and 426.75 µg/mL
12 | CCN(O)N=Nc1ccc(S(=O)(=O)Nc2nccs2)cc1 [ST-2, 3ـhydroxyـ3ـethylـ1ـ(4ـ(Nـ(thiazolـ2ـyl)sulfamoyl)phenyl)triazene] | 219 µg/mL | 232.39 µg/mL and 232.393 µg/mL | 707 µM | 532.35 µg/mL
13 | C[C@H]1O[C@H](O[C@H]2[C@H](O)[C@@H](O)[C@@H](O[C@H]3[C@H](O)[C@@H](O)C(O)O[C@@H]3CO)O[C@@H]2CO)[C@H](O)[C@@H](O)[C@@H]1N[C@H]1C=C(CO)[C@@H](O)[C@H](O)[C@H]1O (some centres unmarked) [acarbose, reference compound] | 12.21 (acarbose) μg/mL | – | – | –
14 | Cc1ccc(N(O)N=Nc2ccc(S(=O)(=O)Nc3onc(C)c3C)cc2)cc1 [SF-6, 3ـhydroxyـ3ـ(4ـmethylphenyl)ـ1ـ(4ـ(Nـ(3,4ـdimethylisoxazolـ5ـyl)sulfamoyl)phenyl)triazene] | 329 µg/mL | 70 µg/mL and 70.62 µg/mL | 612 µM | 587.28 µg/mL
15 | CCN(O)N=Nc1ccc(S(=O)(=O)Nc2onc(C)c2C)cc1 [SF-2, 3ـhydroxyـ3ـethylـ1ـ(4ـ(Nـ(3,4ـdimethylisoxazolـ5ـyl)sulfamoyl)phenyl)triazene] | 248.64 µg/mL | 229.83 µg/mL | 625 µM | 614.17 µg/mL
16 | Cc1noc(NS(=O)(=O)c2ccc(N=NN(C)O)cc2)c1C [SF-1, 3ـhydroxyـ3ـmethylـ1ـ(4ـ(Nـ(3,4ـdimethylisoxazolـ5ـyl)sulfamoyl)phenyl)triazene] | 270 µg/mL | – | 531 µM | 556.65 µg/mL
17 | Cc1cccc(N(O)N=Nc2ccc(S(=O)(=O)Nc3nccs3)cc2)c1 [ST-5, 3ـhydroxyـ3ـ(3ـmethylphenyl)ـ1ـ(4ـ(Nـ(thiazolـ2ـyl)sulfamoyl)phenyl)triazene] | 341 µg/mL | 92.075 µg/mL | 558 µM | 472.08 µg/mL
18 | Cc1cc(NS(=O)(=O)c2ccc(N=NN(O)c3ccccc3)cc2)no1 [SM-4, 3ـhydroxyـ3ـphenylـ1ـ(4ـ(Nـ(5ـmethylisoxazolـ3ـyl)sulfamoyl)phenyl)triazene] | 249 µg/mL | 104.13 µg/mL | 469 µM | 583.31 µg/mL
19 | O=S(=O)(Nc1nccs1)c1ccc(N=NN(O)c2ccccc2)cc1 [ST-4, 3ـhydroxyـ3ـphenylـ1ـ(4ـ(Nـ(thiazolـ2ـyl)sulfamoyl)phenyl)triazene] | 280.03 µg/mL | – | 550 µM | 565.88 µg/mL
